Assay: Toxicity liver stage against HepG2, at 10uM
Assay type: cell-based
Set-up: test concentration 10 uM, cell line HepG2-A16-CD81EGFP
Conditions: human, HepG2-A16-CD81EGFP cells; read-out: INHIBITION
Outline: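 Uninfected HepG2-A16-CD81EGFP cells, 3 × 10^3 per well, 1536-well, plated on prespotted compound at 10 μM final, parasite-free screening media added to match infected plates; puromycin 10 μM positive, DMSO 0.5% negative; run in parallel with 48 h PbLuc assay at 37 °C, 5% CO2; viability by CellTiter-Glo luminescence, normalized to controls.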

Compound | cytotoxicity at 10 µM [%]
N#Cc1ccc(CN2CCC(CCc3ccc(O)cc3)CC2)cc1 | 38.8
CCOCc1nc(N2CCCC2)sc1C(=O)NCCC(=O)OCC | -3.66
O=C1CCNc2ncc(-c3cccc(Cl)c3)cc2CN1C1CC1 | 8.55
CC(C)CCc1cc(C(=O)O)nc2[nH]c(=O)[nH]c(=O)c12 | 4.31
COc1cc2nc(C)n(CC(=O)NCCN(C)C)c(=O)c2cc1OC | -7.18
O=C(Cc1csc(-c2ccccc2F)n1)NCc1ccc(C(=O)O)cc1 | -3.85
COC(=O)Nc1nc2c(s1)CN(C(=O)NCc1cccs1)CC2 | 3.89
CC(C)C(=O)N1CCN(c2cc(N(C)C)cnn2)CC1 | -6.45
CO[C@H]1CCN(C(=O)c2cc(C)on2)C[C@@H]1Cc1ccccc1 | 4.06
Cc1nnc(C[C@@H]2COC[C@H]3CN(C(=O)c4ccco4)C[C@@H]23)o1 | -8.75
CCC(C)N1CCc2nc(N3CCCC3)nc(NC(C)C)c2C1 (stereo unspecified) | 8.53
O=C(NC1CC1)[C@H]1C[C@H]2OCC[C@H]2N(Cc2ccco2)C1 | 8.88
Cn1c(=O)n(C)c2cc(NS(=O)(=O)Cc3ccccc3)ccc21 | -4.62
CC(C)c1noc(-c2ccc(-n3cnc(C(=O)O)c3)nc2)n1 | -2.06
COc1ccc(-c2nnsc2C(=O)N2CCN(C(C)=O)CC2)cc1 | -0.145
COc1cc(C2SCC(=O)Nc3[nH]ncc32)c(OC)c2c1OCO2 (stereo unspecified) | 6.63
Cc1ccncc1CN1CCOCC1c1[nH]ncc1C (stereo unspecified) | 1.78
CCC(=O)N1CCCCC[C@@H]2[C@@H]1[C@H](c1cccc(F)c1)CN2C | 8.63
Cn1cc(CN2CCCC(n3c(=O)oc4ccccc43)C2)cn1 (stereo unspecified) | -0.18
CCOCCCNS(=O)(=O)c1ccc2c(c1)NC(=O)C(C)O2 (stereo unspecified) | -3.57
O=C(O)c1ccccc1-c1ccc(Cn2c(=O)cc[nH]c2=O)cc1 | 5.64
NCC(=O)N1CCCC(O)(CN2CCN(c3ccccc3)CC2)CC1 (stereo unspecified) | -7.58
Cc1cc(N2CCC(Cc3cnccn3)C2)ncn1 (stereo unspecified) | -3.24

Compound | cytotoxicity at 10 µM [%]
Cc1ccc(CN2CCc3nc(C(C)C)nc(O)c3CC2)s1 | 0.913
CNc1cncc(C2CCCN2C(=O)c2ccc3nc(C)[nH]c3c2)n1 (stereo unspecified) | -8.94
O=C(N[C@@H]1CN(Cc2ccc(F)c(F)c2)C[C@H]1O)c1cscn1 | -3.78
CC(CCc1cccn1C)NC(=O)Nc1cccn(C)c1=O (stereo unspecified) | 3.14
Cn1c(N)nnc1SC1CCCN(c2ccccc2)C1=O (stereo unspecified) | 0.296
CC(C)c1nc(NS(=O)(=O)c2ccccc2Cl)no1 | 10
Cc1ccc(-c2ncc(CN3CCN(C(=O)N(C)C)CC3)s2)o1 | -3.25
Cc1ccccc1NC(=O)CCNC(=O)c1ccoc1 | -0.714
CCc1nnc(NC(=O)NCCN(C)C(=O)OC(C)(C)C)s1 | -1.6
CCOc1cc(NC(=O)N2CCOC3(CCC3)C2)ccc1C | -0.535
CCOC1CCN(C(=O)NCc2cccc(-n3cccn3)c2)CC1 | 0.944
CCOCC(=O)Nc1ccc(N2CCSCC2)cc1C | 9.53
COc1cccc(CNc2nc(N3CCOCC3)ns2)c1OC | -2.76
CCC1CCCCN1CCc1ccncc1 (stereo unspecified) | 2.4
Cc1cc(Nc2ccc3c(c2)CC(=O)N3)nc(C(C)C)n1 | 3.67
COC1CCN(CC(=O)NCc2ccc(OCC(N)=O)cc2)CC1 | -0.094
O=C(CNC1(c2ccc(Cl)cc2)CCOCC1)NC1CCCC1 | 2.32
COC(=O)c1cc(OC)ccc1NCC(=O)NCC(=O)N1CCCC1 | 0.431
Cc1nc(CN(C)Cc2cc3c(cc2OC(F)F)OCO3)cs1 | 8.68
COC(=O)CCNC(=O)c1nnn(-c2ccc(F)cc2)c1C1CC1 | -12.1
O=C(NCc1ccncc1)N(Cc1ccc(F)cc1F)C1CC1 | 3.9
CC(C(=O)Nc1ccnn1C(C)C)N1CCc2nn(C)c(=O)cc2C1 (stereo unspecified) | 3.95
Cc1noc(CN(Cc2cccc(C#N)c2)Cc2cccs2)n1 | 3.8

Compound | cytotoxicity at 10 µM [%]
CCc1noc(C(C)N2CCN(CC(=O)N3CCOCC3)CC2)n1 (stereo unspecified) | 6.01
CNC(=O)c1cccc(CCNc2ccccn2)c1 | 1.68
COCc1nc(CNC2CCCc3c2cnn3C(C)(C)C)cs1 (stereo unspecified) | -1.62
COCC(C)(CCO)NC(=O)Nc1c(F)cccc1Br (stereo unspecified) | 3.79
CCn1nc2c(cc1=O)CN(CCOc1ccccc1C#N)CC2 | 19.2
O=S(=O)(NCCc1nnc2ccccn12)c1cccnc1 | 1.9
COc1cc(C(=O)NCCc2cccc(C)c2)on1 | 0.572
N#Cc1cc(F)c(NCCCOCC2CCOC2)c(F)c1 (stereo unspecified) | 6.43
COCC(NC(=O)NCc1sccc1C)c1ccco1 (stereo unspecified) | -3.25
CC(C)(C)NC(=O)CNc1ccc(C#N)c(C(F)(F)F)c1 | -1.28
Cc1cc(N2CCC(N(C)C(=O)c3ccccc3)CC2)nc(C)n1 | -4.69
CN(C)C(CNC(=O)c1cccc(-n2cnnn2)c1)c1ccccc1Cl (stereo unspecified) | -6.08
O=C(NCC1Cn2nnc(-c3ccsc3)c2CO1)N1CCCC1 (stereo unspecified) | -110
COCC(=O)N1CC[C@@H]2O[C@H](COCc3csc(C)n3)CC[C@@H]21 | -85.8
O=C(N1CCCC1)N1CCCC2(CCN(c3ccsc3)C2=O)C1 (stereo unspecified) | -74.1
O=C(O)c1cnc(-c2cccc3c2CCNC3)c(Cl)c1 | 8.97
Nc1ccc(-c2cc(O)cc(CCC3CCCCN3)c2)cn1 (stereo unspecified) | -9.66
CN(C)Cc1nnc(C2CCN(c3ncccc3Cl)CC2)n1C1CC1 | -2.57
COCCN(Cc1cnn(C)c1)C(=O)C1CCCN(C2CCOCC2)C1 (stereo unspecified) | 4.76
CN(Cc1cc(-c2cccnc2)no1)C(=O)[C@@H]1CSCN1C | 0.66
CN(C)C(=O)N1CC[C@@H](c2ccc3ccccc3c2)[C@H](O)C1 | -5.81
Cc1ccccc1[C@@H]1CN(Cc2c(C)noc2C)C[C@H]1C(=O)O | -7.74
COC(=O)[C@@H]1CCCN1C(=O)c1cn(CCCc2ccccc2)nn1 | 3.15

Compound | cytotoxicity at 10 µM [%]
CN1CC2(CCCN(Cc3nnc(-c4ccco4)o3)CC2)OC1=O (stereo unspecified) | -6.12
Cc1noc(CN(C)C(=O)c2n[nH]c(N)c2-c2ccccc2)n1 | -2.14
NC(=O)C1CCN(CC(=O)N(Cc2ccccc2)Cc2nccs2)CC1 | -5.08
Cc1cccc(CN(C(=O)CCn2cncn2)C(C)C)c1 | 8.32
COc1cccc2ncn(C(C)Cn3cccn3)c(=O)c12 (stereo unspecified) | 1.37
Cc1occc1C(=O)N1CCC2(CCCN(CC3CC3)C2=O)C1 (stereo unspecified) | -4.58
CSc1ncc(C(=O)NCc2cc3n(n2)CCCN(CC(C)C)C3)cn1 | 5.89
Cc1c[nH]c(CN2CC[C@@]3(O)CCN(C(=O)C4CCC4)C[C@H]3C2)n1 | 1.27
Cc1ccccc1CN(CCN(C)C)Cc1ccccc1C(=O)O | -1.97
O=c1[nH]c(COc2ccccc2Cl)nc2c1CCNC2 | 1.97
CCCOC1CCCN(C(=O)c2cnc(-c3csc(C)n3)nc2O)C1 (stereo unspecified) | -1.97
COc1cccc(CN2CCCC(Nc3cccc(F)c3)C2)c1O (stereo unspecified) | -10.2
CCn1ncnc1C(NC(=O)CC1CCN(C(C)C)CC1)C1CC1 (stereo unspecified) | 8.6
CCOCCNc1nc(C2CCCC2)nc2c1cnn2C | -11
Cn1ccnc1CN1CCN(Cc2ccc(C#N)cc2)CC1 | -10.3
NC(=O)C1CN(C(=O)Nc2ccccc2SC2CCCC2)CCO1 (stereo unspecified) | -5.15
Cc1cnn(C2CCCN(C(=O)CCc3cnn(C)c3)C2)c1 (stereo unspecified) | -11.1
NC(=O)c1cccc(CN2CCc3c(ncn3C3CC3)C2)c1 | -4.6
CCN(CC)CC(=O)N1CCN(c2nc(C)cc(OC)n2)CC1 | -10.4
NC(=O)Cn1cc(NC(=O)N2CCCCCC2)cn1 | -11.8
Cc1cnn(CC2CCCN2Cc2ncc(-c3ccc(F)cc3)o2)c1 (stereo unspecified) | -17.6
O=C(c1cccc2c1OCCO2)N1CCCC1c1noc(C2CC2)n1 (stereo unspecified) | -14.5
CCC(O)CN1CCN(C(=O)c2ccn(-c3ccccc3)n2)CC1 (stereo unspecified) | -9.33

Compound | cytotoxicity at 10 µM [%]
O=C(NCCc1ccccn1)C1CC(=O)N(CC(F)(F)F)C1 (stereo unspecified) | -25.2
Cc1ccc(CC(=O)N2CCN(c3nccs3)CC2)s1 | -13
CCOCC(O)CN1CCN(C(=O)C2CCCCC2)CC1 (stereo unspecified) | -21.5
Cc1cnc(CN(C)C2CCN(CCc3cnn(C)c3)C2)o1 (stereo unspecified) | 5.44
COC(CNC(=O)N1CCC(n2cncn2)CC1)c1ccccc1 (stereo unspecified) | 4.33
O=C(O)[C@]12CCCN(Cc3ccccc3)C[C@H]1CN(c1ncccn1)C2 | -8.33
Cc1ccc(CN2CCC3(CCN(c4cnn(C)c4)C3=O)C2)s1 (stereo unspecified) | -70
O=C(NCc1cccs1)[C@]12COC[C@H]1CN(c1ncccn1)C2 | 11.6
CC(=O)NC1CCN(c2ccnc(C3CCNCC3)c2)CC1 | -6.15
COCCO[C@@H]1CCN(C(=O)c2ccc(C)o2)[C@@H]1Cc1cccnc1 | -12.2
O=S(=O)(c1cccs1)N1CC[C@H]2[C@H]1CCN2CC1CC1 | 2.94
COCC1COCCC12CCN(CCc1ccccc1)CC2 (stereo unspecified) | -26
Cc1ccc(N2C[C@@H]3CN(Cc4ccoc4)CCO[C@@H]3C2)nn1 | -12.8
CCN1CCCC12CCCN(c1ncccn1)C2 (stereo unspecified) | 0.113
CC(C)N1CCc2c(c(COc3cncnc3)nn2CC2CC2)C1 | 1.7
Cc1ccc(C(CCNCCN(C)C)C2CCOC(C)(C)C2)cc1 (stereo unspecified) | 3.46
CCCNc1ncc(CN2C[C@@H]3CC[C@H]2CN(C2CCOCC2)C3)cn1 | -7.84
CN(C)c1ncc(C(=O)N2C[C@H]3CC(Oc4ccccc4)C[C@H]3C2)cn1 (stereo partly specified) | 2.54
Cc1cccc(S(=O)(=O)N2C[C@@H]3C[C@H](C(=O)NCC4CC4)[C@H](C2)O3)c1 | -2.35

From ChEMBL document CHEMBL4513216, “Probing the Open Global Health Chemical Diversity Library for Multistage-Active Starting Points for Next-Generation Antimalarials” (ACS Infect Dis, 2020)
